1 molecule from ChEMBL document CHEMBL2390921, “A novel benzazepinone sodium channel blocker with oral efficacy in a rat model of neuropathic pain” (Bioorg Med Chem Lett, 2013) can be followed below.

The test system of data set [1] is Rattus norvegicus. Nature of the data set: Neurotoxicity in rat assessed as motor impairment at 30 to 100 mg/kg, po after 2 to 4 hrs by rotarod test. It counts as toxicity, organism-based. Also on record: route oral. Conditions: in vivo. The gist of the method:
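Rats were trained on a rotarod for 3 min at 10 rpm, then given a single oral dose of test agent or vehicle and tested at 2 and 4 h post-dose. During testing the rod ran at 10 rpm for 60 s, then accelerated to 60 rpm. Time to fall after the start of acceleration was recorded. Impairment was defined as >20% reduction in latency.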
Background: In the rotarod test animals must keep their balance on a rotating rod.

The test system of data set [2] is Rattus norvegicus. Nature of the data set: Analgesic activity in po dosed rat spinal nerve ligation neuropathic pain model assessed as reversal of allodynia measured after 4 hrs. It is filed as functional, organism-based. The gist of the method: (§1)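 Rat spinal nerve ligation model. Seven days after surgery, rats received a single oral dose (3, 10 or 30 mg/kg) of test agent or vehicle. Tactile allodynia was scored at 2, 4, 8 and 24 h post-dose with calibrated von Frey filaments using an up-down paradigm. Threshold is the force giving a 50% withdrawal rate. %MPE = (post-compound − post-SNL)/(pre-SNL − post-SNL) × 100, where 100% is full reversal.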

Data set [3] deals with Rattus norvegicus. Nature of the data set: Analgesic activity in rat spinal nerve ligation neuropathic pain model assessed as reversal of allodynia at 3 mg/kg, po measured at 8 hrs relative to control. It counts as functional. The gist of the method: as §1
Data set [4] deals with Rattus norvegicus. Nature of the data set: Analgesic activity in rat spinal nerve ligation neuropathic pain model assessed as reversal of allodynia at 10 mg/kg, po measured at 2 hrs relative to control. It is filed as functional. The gist of the method:
as §1

Data set [5] relates to Rattus norvegicus. Nature of the data set: Analgesic activity in rat spinal nerve ligation neuropathic pain model assessed as reversal of allodynia at 30 mg/kg, po measured at 2 hrs relative to control. It counts as functional. The gist of the method: as §1
The target in data set [6] is T1, B1 bradykinin receptor (Homo sapiens) (UniProt P46663).
T1 sequence (whole entry): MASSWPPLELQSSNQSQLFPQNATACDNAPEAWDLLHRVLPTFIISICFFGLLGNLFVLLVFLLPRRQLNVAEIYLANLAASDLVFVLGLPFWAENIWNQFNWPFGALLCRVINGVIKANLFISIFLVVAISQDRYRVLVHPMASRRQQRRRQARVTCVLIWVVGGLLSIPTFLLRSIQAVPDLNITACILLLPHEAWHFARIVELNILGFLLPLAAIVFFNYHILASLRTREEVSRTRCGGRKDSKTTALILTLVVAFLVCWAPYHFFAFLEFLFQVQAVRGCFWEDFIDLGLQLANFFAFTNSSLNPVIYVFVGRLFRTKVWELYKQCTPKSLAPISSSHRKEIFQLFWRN
Put plainly: Binding affinity to BK1 receptor (unknown origin) at 25 uM relative to control.

Data set [7] deals with Sodium channel protein type 9 subunit alpha (Homo sapiens, UniProt Q15858). Nature of the data set: Binding affinity to resting state of human NaV1.7 channel by whole-cell patch clamp assay. The gist of the method: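 Manual whole-cell voltage clamp measuring block of resting and inactivated channel states at room temperature. Data acquired at 50 kHz, filtered at 10 kHz. Bath: 40 mM NaCl, 120 mM NMDG-Cl, 1 mM KCl, 2.7 mM CaCl2, 0.5 mM MgCl2, 10 mM NMDG-HEPES, pH 7.4.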
Sodium channel protein type 9 subunit alpha, sequence (Q15858 whole entry, looked up): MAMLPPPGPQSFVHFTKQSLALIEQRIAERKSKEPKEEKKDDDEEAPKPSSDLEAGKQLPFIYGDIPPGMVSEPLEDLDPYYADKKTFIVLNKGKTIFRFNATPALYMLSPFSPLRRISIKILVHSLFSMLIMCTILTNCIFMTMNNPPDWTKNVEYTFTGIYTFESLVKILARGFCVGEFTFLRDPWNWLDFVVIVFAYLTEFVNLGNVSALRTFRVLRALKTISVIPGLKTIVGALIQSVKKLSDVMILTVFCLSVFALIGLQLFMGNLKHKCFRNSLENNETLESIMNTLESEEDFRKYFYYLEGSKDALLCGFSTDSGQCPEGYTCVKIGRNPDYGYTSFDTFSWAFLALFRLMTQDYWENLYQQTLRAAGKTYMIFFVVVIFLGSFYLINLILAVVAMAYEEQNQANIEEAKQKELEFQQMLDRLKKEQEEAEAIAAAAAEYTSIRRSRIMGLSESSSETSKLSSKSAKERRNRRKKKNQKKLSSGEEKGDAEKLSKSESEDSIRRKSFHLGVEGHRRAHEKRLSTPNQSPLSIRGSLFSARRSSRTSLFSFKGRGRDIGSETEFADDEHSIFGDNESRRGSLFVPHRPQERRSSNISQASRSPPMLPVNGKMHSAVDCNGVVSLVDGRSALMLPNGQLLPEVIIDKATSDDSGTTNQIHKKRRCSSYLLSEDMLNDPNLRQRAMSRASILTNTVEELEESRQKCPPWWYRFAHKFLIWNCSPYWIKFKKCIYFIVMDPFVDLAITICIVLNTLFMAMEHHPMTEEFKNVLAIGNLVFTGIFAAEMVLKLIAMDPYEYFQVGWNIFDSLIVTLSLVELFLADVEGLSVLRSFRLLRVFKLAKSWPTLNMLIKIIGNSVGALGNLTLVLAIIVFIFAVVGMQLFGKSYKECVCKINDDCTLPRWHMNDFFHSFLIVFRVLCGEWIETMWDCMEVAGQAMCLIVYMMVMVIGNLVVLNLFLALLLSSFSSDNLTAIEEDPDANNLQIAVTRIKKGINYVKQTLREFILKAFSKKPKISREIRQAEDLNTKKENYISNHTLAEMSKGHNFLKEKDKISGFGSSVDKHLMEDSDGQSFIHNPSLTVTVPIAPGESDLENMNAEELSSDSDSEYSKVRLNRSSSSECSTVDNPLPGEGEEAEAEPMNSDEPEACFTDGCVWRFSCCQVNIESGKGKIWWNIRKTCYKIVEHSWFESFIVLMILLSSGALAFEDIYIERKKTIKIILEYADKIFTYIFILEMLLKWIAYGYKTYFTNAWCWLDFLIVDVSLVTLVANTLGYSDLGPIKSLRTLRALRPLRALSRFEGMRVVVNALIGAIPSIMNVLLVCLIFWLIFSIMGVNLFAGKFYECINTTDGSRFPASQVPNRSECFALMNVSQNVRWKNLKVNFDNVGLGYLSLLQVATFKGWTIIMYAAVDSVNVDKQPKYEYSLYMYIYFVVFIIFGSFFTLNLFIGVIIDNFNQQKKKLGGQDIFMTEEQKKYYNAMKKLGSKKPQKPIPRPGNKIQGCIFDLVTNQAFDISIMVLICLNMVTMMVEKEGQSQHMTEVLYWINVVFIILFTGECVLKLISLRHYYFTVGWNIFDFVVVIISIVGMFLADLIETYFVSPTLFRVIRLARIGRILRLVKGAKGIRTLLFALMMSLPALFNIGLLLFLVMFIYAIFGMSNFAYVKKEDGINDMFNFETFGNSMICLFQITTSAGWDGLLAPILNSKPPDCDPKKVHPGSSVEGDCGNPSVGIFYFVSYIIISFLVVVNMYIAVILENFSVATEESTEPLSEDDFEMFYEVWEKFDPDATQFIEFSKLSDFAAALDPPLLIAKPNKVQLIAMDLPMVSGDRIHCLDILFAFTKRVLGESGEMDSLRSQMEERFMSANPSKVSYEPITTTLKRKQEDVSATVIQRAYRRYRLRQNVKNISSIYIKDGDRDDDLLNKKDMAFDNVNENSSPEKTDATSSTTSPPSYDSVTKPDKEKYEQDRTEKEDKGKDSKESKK

Data set [8] concerns the target Sodium channel protein type 5 subunit alpha (Homo sapiens, UniProt Q14524). Put plainly: Binding affinity to resting state of human NaV1.5 channel by whole-cell patch clamp assay. Conditions: read-out: K. On the technique in general: In patch-clamp work, channel activity is measured electrically.

Some results are limits rather than exact numbers.

Sodium channel protein type 5 subunit alpha, sequence (Q14524 whole entry): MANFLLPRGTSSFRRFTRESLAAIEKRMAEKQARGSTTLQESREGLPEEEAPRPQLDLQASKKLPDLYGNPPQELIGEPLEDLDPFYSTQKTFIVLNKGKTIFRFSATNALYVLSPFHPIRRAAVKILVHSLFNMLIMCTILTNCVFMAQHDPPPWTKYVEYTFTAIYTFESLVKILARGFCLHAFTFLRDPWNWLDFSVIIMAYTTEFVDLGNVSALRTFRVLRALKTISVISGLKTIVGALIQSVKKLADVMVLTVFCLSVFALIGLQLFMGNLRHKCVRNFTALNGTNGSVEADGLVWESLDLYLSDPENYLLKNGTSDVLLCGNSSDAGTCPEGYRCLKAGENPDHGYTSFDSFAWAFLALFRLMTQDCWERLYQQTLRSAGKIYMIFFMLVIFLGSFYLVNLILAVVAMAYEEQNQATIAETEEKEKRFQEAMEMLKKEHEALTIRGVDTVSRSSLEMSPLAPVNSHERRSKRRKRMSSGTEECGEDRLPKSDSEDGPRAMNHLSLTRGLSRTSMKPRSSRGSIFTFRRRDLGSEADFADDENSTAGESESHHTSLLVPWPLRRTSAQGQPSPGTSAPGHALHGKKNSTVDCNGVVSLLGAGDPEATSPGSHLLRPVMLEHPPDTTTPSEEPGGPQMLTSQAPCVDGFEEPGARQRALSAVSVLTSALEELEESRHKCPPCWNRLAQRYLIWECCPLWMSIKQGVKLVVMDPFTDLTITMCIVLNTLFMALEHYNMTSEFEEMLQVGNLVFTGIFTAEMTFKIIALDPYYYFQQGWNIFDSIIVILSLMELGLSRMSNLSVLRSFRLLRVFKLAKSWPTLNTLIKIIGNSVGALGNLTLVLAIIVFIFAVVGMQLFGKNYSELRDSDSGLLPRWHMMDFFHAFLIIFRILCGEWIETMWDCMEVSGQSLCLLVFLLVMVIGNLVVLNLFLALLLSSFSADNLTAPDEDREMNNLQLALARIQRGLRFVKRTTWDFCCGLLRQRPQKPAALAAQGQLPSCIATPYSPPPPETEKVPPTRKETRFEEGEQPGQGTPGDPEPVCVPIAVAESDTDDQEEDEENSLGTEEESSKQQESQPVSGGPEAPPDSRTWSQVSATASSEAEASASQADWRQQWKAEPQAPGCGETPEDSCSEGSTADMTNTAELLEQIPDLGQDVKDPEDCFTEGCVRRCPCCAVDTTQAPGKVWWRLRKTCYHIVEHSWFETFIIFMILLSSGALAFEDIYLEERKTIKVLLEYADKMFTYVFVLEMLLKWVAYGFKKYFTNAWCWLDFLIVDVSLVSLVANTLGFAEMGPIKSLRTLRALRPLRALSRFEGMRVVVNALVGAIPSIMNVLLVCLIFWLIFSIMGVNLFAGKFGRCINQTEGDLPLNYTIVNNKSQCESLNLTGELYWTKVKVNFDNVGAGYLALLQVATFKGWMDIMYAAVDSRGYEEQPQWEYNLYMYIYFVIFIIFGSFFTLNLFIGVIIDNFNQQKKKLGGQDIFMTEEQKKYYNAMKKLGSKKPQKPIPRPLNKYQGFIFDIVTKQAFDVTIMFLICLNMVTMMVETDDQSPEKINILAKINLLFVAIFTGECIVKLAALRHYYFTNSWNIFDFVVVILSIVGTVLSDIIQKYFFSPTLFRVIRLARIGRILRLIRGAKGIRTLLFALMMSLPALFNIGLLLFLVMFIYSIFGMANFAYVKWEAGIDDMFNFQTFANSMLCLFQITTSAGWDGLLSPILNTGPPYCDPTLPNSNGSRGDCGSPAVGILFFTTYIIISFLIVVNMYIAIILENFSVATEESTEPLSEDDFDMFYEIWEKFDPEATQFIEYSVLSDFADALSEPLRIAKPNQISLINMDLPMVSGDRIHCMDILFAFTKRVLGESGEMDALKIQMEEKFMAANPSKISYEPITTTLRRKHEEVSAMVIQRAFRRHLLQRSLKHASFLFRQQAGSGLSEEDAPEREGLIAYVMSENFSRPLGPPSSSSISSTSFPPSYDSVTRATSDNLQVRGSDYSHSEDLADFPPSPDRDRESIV

As for `O=C(N[C@H](Cc1ccccc1F)C(=O)N[C@@H]1CCc2c(F)c(F)cc(F)c2N(C2CC2)C1=O)C1CC1C(F)(F)F` (stereo partly drawn), the Activity result in the data set on Rattus norvegicus [1] is “Non-toxic”; in the data set on Rattus norvegicus [2], “Dose-dependent effect”; with Rattus norvegicus [3], 7%; in the data set with Rattus norvegicus [4], 43%; in the data set on Rattus norvegicus [5] it was 62%; in data set [6], less than 50%. This molecule also came in with a K in data set [7] of 24 µM. Also, the Kd in data set [8] is greater than 10 µM.
